Data: ChEMBL document CHEMBL1629668, “Activity of anidulafungin in a murine model of Candida krusei infection: evaluation of mortality and disease burden by quantitative tissue cultures and measurement of serum (1,3)-beta-D-glucan levels” (2009)
≈ marks a conversion by molar mass, not a printed value. Calls of active or inactive are those of the source. Numbered stars: 1 amine (or outer) side, 2 acyl side, 3 side chain; on linkers, the order of the positions; unused ones are H or OH. Bridge positions count the residues as written; N and C are the ends. Square brackets hold non-standard residues; d marks the D form. Peptide text beside a SMILES is read from it. * marks the point of attachment. pTerphenylCO(4''-OnC5H11) = CCCCCOc1ccc(-c2ccc(-c3ccc(C(=O)*)cc3)cc2)cc1; Orn(4R-OH,5R-OH) = O=C([C@H](C[C@@H](O)[C@@H](O)N[*:3])N[*:1])[*:2]; hTyr(3S-OH,4S-OH) = N[C@H](C(=O)O)[C@H](O)[C@@H](O)c1ccc(O)cc1; Pro(3S-OH,4S-Me) = C[C@H]1CN[C@H](C(=O)O)[C@H]1O; Hyp = O=C(O)[C@@H]1C[C@@H](O)CN1

Assays:
Pichia kudriavzevii [1] = assay: Antimicrobial activity against Candida krusei LMR 39-14 infected in immunosuppressed CF-1 mouse assessed as decrease in kidney bacterial burden at 1 mg/kg, ip administered once daily for 5 days measured after 10 days (Rvb= 5.22); assay type: functional; details: route intraperitoneal
Procedure, shortened: (§1)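 C. krusei clinical bloodstream isolate given IV by tail vein at 1.3×10^7 to 1.5×10^7 CFU/mouse, with inoculum confirmed by plating. Mice immunosuppressed with 5-FU 200 mg/kg i.p. 3 days before and dexamethasone 4 mg/kg s.c. on the day of infection. Treatment i.p. q24h for 5 days. Five mice/group killed day 5 or day 10. Both kidneys homogenized and plated on Sabouraud agar for 48 h; log10 CFU/g; detection limit 40 CFU/g; ANOVA; duplicate runs pooled.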

Pichia kudriavzevii [2] = assay: Antimicrobial activity against Candida krusei LMR 39-14 infected in immunosuppressed CF-1 mouse assessed as serum 1,3-beta-D-glucan level at 1 mg/kg, ip administered once daily for 5 days measured after 10 days (Rvb= 5.22); assay type: functional; details: route intraperitoneal
Pichia kudriavzevii [3] = assay: Antimicrobial activity against Candida krusei LMR 39-14 infected in immunosuppressed CF-1 mouse assessed as decrease in kidney bacterial burden at 1 mg/kg, ip administered once daily for 5 days measured after 5 days (Rvb= 6.66); assay type: functional; details: route intraperitoneal; procedure, shortened: as §1
Pichia kudriavzevii [4] = assay: Antimicrobial activity against Candida krusei LMR 39-14 infected in immunosuppressed CF-1 mouse assessed as serum 1,3-beta-D-glucan level at 1 mg/kg, ip administered once daily for 5 days measured after 5 days (Rvb= 6.66); assay type: functional; details: route intraperitoneal
Pichia kudriavzevii [5] = assay: Antimicrobial activity against Candida krusei LMR 39-14 infected in immunosuppressed CF-1 mouse assessed as increased survival of mouse at 1 mg/kg, ip administered once daily for 5 days relative to control; assay type: functional, organism-based; set-up: dose 1 mg/kg
Procedure, shortened: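 Immunosuppression used 5-FU 200 mg/kg i.p. on day −3 and dexamethasone 4 mg/kg s.c. on day 0. C. krusei bloodstream isolate was given IV via tail vein at 1.3×10^7 to 1.5×10^7 CFU. Drug i.p. q24h for 5 days, saline placebo. Fifteen mice/group per run followed for survival; experiment in duplicate, pooled. Kaplan-Meier estimates compared by log-rank test.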

Pichia kudriavzevii [6] = assay: Antimicrobial activity against Candida krusei LMR 39-14 by M27-A3 microdilution method; assay type: functional
Pichia kudriavzevii [7] = assay: Antimicrobial activity against Candida krusei LMR 39-14 infected in immunosuppressed CF-1 mouse assessed as serum 1,3-beta-D-glucan level at 20 mg/kg, ip administered once daily for 5 days measured after 10 days (Rvb= 5.22); assay type: functional; details: route intraperitoneal
Procedure, shortened: (§2)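 Serum (1,3)-β-D-glucan in immunosuppressed CF-1 mice (5-FU 200 mg/kg i.p. day −3, dexamethasone 4 mg/kg s.c. day 0) infected i.v. with 1.3×10^7 to 1.5×10^7 CFU. Mice dosed i.p. q24h for 5 days with saline placebo. Blood taken from five mice per group on day 5 or 10 post-inoculation and assayed with the Fungitell kit (threshold 31 pg/ml). Groups compared by Kruskal-Wallis; duplicate runs pooled.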

Pichia kudriavzevii [8] = assay: Antimicrobial activity against Candida krusei LMR 39-14 infected in immunosuppressed CF-1 mouse assessed as serum 1,3-beta-D-glucan level at 20 mg/kg, ip administered once daily for 5 days measured after 5 days (Rvb= 5.22); assay type: functional; details: route intraperitoneal; procedure, shortened: as §2
Pichia kudriavzevii [9] = assay: Antimicrobial activity against Candida krusei LMR 39-14 infected in immunosuppressed CF-1 mouse assessed as increased survival of mouse at 20 mg/kg, ip administered once daily for 5 days relative to control; assay type: functional, organism-based; set-up: dose 20 mg/kg
Procedure, shortened: (§3)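 Same immunosuppressed CF-1 model: 5-FU 200 mg/kg i.p. on day −3, dexamethasone 4 mg/kg s.c. on day 0, i.v. tail inoculation of 1.3×10^7 to 1.5×10^7 CFU. Treatment i.p. q24h for 5 days with saline placebo. Fifteen mice per group observed for survival; run in duplicate with data pooled; Kaplan-Meier estimates compared by log-rank test.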

Pichia kudriavzevii [10] = assay: Antimicrobial activity against Candida krusei LMR 39-14 infected in immunosuppressed CF-1 mouse assessed as decrease in kidney bacterial burden at 20 mg/kg, ip administered once daily for 5 days measured after 10 days (Rvb= 5.22); assay type: functional; details: route intraperitoneal
Pichia kudriavzevii [11] = assay: Antimicrobial activity against Candida krusei LMR 39-14 infected in immunosuppressed CF-1 mouse assessed as decrease in kidney bacterial burden at 10 mg/kg, ip administered once daily for 5 days measured after 5 days (Rvb= 6.66); assay type: functional; details: route intraperitoneal
Pichia kudriavzevii [12] = assay: Antimicrobial activity against Candida krusei LMR 39-14 infected in immunosuppressed CF-1 mouse assessed as increased survival of mouse at 10 mg/kg, ip administered once daily for 5 days relative to control; assay type: functional, organism-based; set-up: dose 10 mg/kg; procedure, shortened: as §3
Pichia kudriavzevii [13] = assay: Antimicrobial activity against Candida krusei LMR 39-14 infected in immunosuppressed CF-1 mouse assessed as serum 1,3-beta-D-glucan level at 10 mg/kg, ip administered once daily for 5 days measured after 5 days (Rvb= 6.66); assay type: functional; details: route intraperitoneal; procedure, shortened: as §2
Pichia kudriavzevii [14] = assay: Antimicrobial activity against Candida krusei by […]; assay type: functional
Pichia kudriavzevii [15] = assay: Antimicrobial activity against Candida krusei LMR 39-14 infected in immunosuppressed CF-1 mouse assessed as serum 1,3-beta-D-glucan level at 10 mg/kg, ip administered once daily for 5 days measured after 10 days (Rvb= 5.22); assay type: functional; details: route intraperitoneal; procedure, shortened: as §2
Pichia kudriavzevii [16] = assay: Antimicrobial activity against Candida krusei LMR 39-14 infected in immunosuppressed CF-1 mouse assessed as decrease in kidney bacterial burden at 10 mg/kg, ip administered once daily for 5 days measured after 10 days (Rvb= 5.22); assay type: functional; details: route intraperitoneal
Pichia kudriavzevii [17] = assay: Antimicrobial activity against Candida krusei LMR 39-14 infected in immunosuppressed CF-1 mouse assessed as decrease in kidney bacterial burden at 20 mg/kg, ip administered once daily for 5 days measured after 5 days (Rvb= 5.22); assay type: functional; details: route intraperitoneal
Pichia kudriavzevii [18] = assay: Antimicrobial activity against Candida krusei LMR 39-14 infected in immunosuppressed CF-1 mouse assessed as serum 1,3-beta-D-glucan level at 40 mg/kg, ip administered once daily for 5 days measured after 10 days (Rvb= 5.22); assay type: functional; details: route intraperitoneal; procedure, shortened: as §2
Pichia kudriavzevii [19] = assay: Antimicrobial activity against Candida krusei LMR 39-14 infected in immunosuppressed CF-1 mouse assessed as increased survival of mouse at 40 mg/kg, ip administered once daily for 5 days relative to control; assay type: functional, organism-based; set-up: dose 40 mg/kg; procedure, shortened: as §3
Pichia kudriavzevii [20] = assay: Antimicrobial activity against Candida krusei LMR 39-14 infected in immunosuppressed CF-1 mouse assessed as decrease in kidney bacterial burden at 40 mg/kg, ip administered once daily for 5 days measured after 5 days (Rvb= 6.66); assay type: functional; details: route intraperitoneal
Pichia kudriavzevii [21] = assay: Antimicrobial activity against Candida krusei LMR 39-14 infected in immunosuppressed CF-1 mouse assessed as serum 1,3-beta-D-glucan level at 40 mg/kg, ip administered once daily for 5 days measured after 5 days (Rvb= 6.66); assay type: functional; details: route intraperitoneal; procedure, shortened: as §2
Pichia kudriavzevii [22] = assay: Antimicrobial activity against Candida krusei LMR 39-14 infected in immunosuppressed CF-1 mouse assessed as decrease in kidney […] burden at 40 mg/kg, ip administered once daily for 5 days measured after 10 days (Rvb= 5.22); assay type: functional; details: route intraperitoneal

With `C[C@@H]1[C@H](O)[C@@H](C)/C=C/C=C/C=C/C=C/C=C/C=C/C=C/[C@H](O[C@@H]2O[C@H](C)[C@@H](O)[C@H](N)[C@@H]2O)C[C@@H]2O[C@](O)(C[C@@H](O)C[C@@H](O)[C@H](O)CC[C@@H](O)C[C@@H](O)CC(=O)O[C@H]1C)C[C@H](O)[C@H]2C(=O)O` [AMPHOTERICIN B] the log10CFU/g (Pichia kudriavzevii [1]) was 4.96, the Activity (Pichia kudriavzevii [2]) was 1742 pg/mL and the log10CFU/g (Pichia kudriavzevii [3]) was 5.95. For the same molecule, the Activity (Pichia kudriavzevii [4]) was 2559 pg/mL and the Activity (Pichia kudriavzevii [5]) was “Active”.

`CCCCCOc1ccc(-c2ccc(-c3ccc(C(=O)N[C@H]4C[C@@H](O)[C@@H](O)NC(=O)[C@@H]5[C@@H](O)[C@@H](C)CN5C(=O)[C@H]([C@@H](C)O)NC(=O)[C@H]([C@H](O)[C@@H](O)c5ccc(O)cc5)NC(=O)[C@@H]5C[C@@H](O)CN5C(=O)[C@H]([C@@H](C)O)NC4=O)cc3)cc2)cc1` [ANIDULAFUNGIN] ({pTerphenylCO(4''-OnC5H11)}-[Orn(4R-OH,5R-OH)]T[Hyp][hTyr(3S-OH,4S-OH)]T[Pro(3S-OH,4S-Me)]; lactam 1-C) gave an MIC (Pichia kudriavzevii [6]) of 0.06 µg/mL (≈ 0.0526 µM), an Activity (Pichia kudriavzevii [7]) of 693 pg/mL and an Activity (Pichia kudriavzevii [8]) of 351 pg/mL. For the same molecule, the Activity (Pichia kudriavzevii [9]) was “Active”, the log10CFU/g (Pichia kudriavzevii [10]) was 1.59 and the log10CFU/g (Pichia kudriavzevii [11]) was 4.06. For the same molecule, the Activity (Pichia kudriavzevii [12]) was “Active”, the Activity (Pichia kudriavzevii [13]) was 256 pg/mL and the MIC90 (Pichia kudriavzevii [14]) was 0.06 µg/mL (≈ 0.0526 µM). For the same molecule, the Activity (Pichia kudriavzevii [15]) was 624 pg/mL, the log10CFU/g (Pichia kudriavzevii [16]) was 0.96 and the log10CFU/g (Pichia kudriavzevii [17]) was 3.97.

For `OC(Cn1cncn1)(Cn1cncn1)c1ccc(F)cc1F` [FLUCONAZOLE], the Activity (Pichia kudriavzevii [18]) was 1292 pg/mL, the Activity (Pichia kudriavzevii [19]) was “Active” and the MIC (Pichia kudriavzevii [6]) was > 64 µg/mL. For the same molecule, the log10CFU/g (Pichia kudriavzevii [20]) was 7.01, the Activity (Pichia kudriavzevii [21]) was 2714 pg/mL and the log10CFU/g (Pichia kudriavzevii [22]) was 4.77.
